Reference: ChEMBL document CHEMBL1921735, “Antibacterial optimization of 4-aminothiazolyl analogues of the natural product GE2270 A: identification of the cycloalkylcarboxylic acids” (J Med Chem, 2011)
≈ marks a conversion by molar mass, not a printed value. Calls of active or inactive are those of the source.

How the values were obtained:
Streptococcus pyogenes = assay: Antibacterial activity against Streptococcus pyogenes ATCC BAA-595 by CLSI M07-A8 method; type: functional
Summary of the method: (§1)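 Broth microdilution MIC run per CLSI M07-A8 (2009).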

Streptococcus pneumoniae = assay: Antibacterial activity against Streptococcus pneumoniae by CLSI M07-A8 method; type: functional, organism-based; summary of the method: as §1
Staphylococcus aureus [1] = assay: Antibacterial activity against GE2270-A-resistant Staphylococcus aureus harboring tufA G258D mutant gene by CLSI M07-A8 method; type: functional
Enterococcus faecium = assay: Antibacterial activity against Enterococcus faecium 7130724 by CLSI M07-A8 method; type: functional; summary of the method: as §1
Staphylococcus aureus [2] = assay: Antibacterial activity against methicillin-resistant Staphylococcus aureus isolate A4.018 by CLSI M07-A8 method; type: functional
Enterococcus faecalis = assay: Antibacterial activity against Enterococcus faecalis ATCC 29212 by CLSI M07-A8 method; type: functional; summary of the method: as §1

| Compound | MIC (Streptococcus pyogenes) | Activity (Streptococcus pneumoniae) | Activity (Staphylococcus aureus [1]) | MIC (Enterococcus faecium) | MIC (Staphylococcus aureus [2]) | MIC (Enterococcus faecalis) | MIC (Staphylococcus aureus [1]) |
| --- | --- | --- | --- | --- | --- | --- | --- |
| CNC(=O)C[C@@H]1NC(=O)c2csc(n2)-c2ccc(-c3nc(NC(=O)CC(=O)O)cs3)nc2-c2csc(n2)-c2csc(n2)[C@H]([C@@H](O)c2ccccc2)NC(=O)CNC(=O)c2nc(sc2COC)[C@H](C(C)C)NC(=O)c2nc1sc2C | 8 µg/mL (≈ 6.77 µM) | Active | inactive | 2 µg/mL (≈ 1.69 µM) | 1 µg/mL (≈ 0.846 µM) | 1 µg/mL (≈ 0.846 µM) |  |
| CNC(=O)C[C@@H]1NC(=O)c2csc(n2)-c2ccc(-c3nc(NC(=O)OC(C)(C)C)cs3)nc2-c2csc(n2)-c2csc(n2)[C@H]([C@@H](O)c2ccccc2)NC(=O)CNC(=O)c2nc(sc2COC)[C@H](C(C)C)NC(=O)c2nc1sc2C | > 128 µg/mL | Active |  | > 128 µg/mL | > 128 µg/mL | > 128 µg/mL | > 32 µg/mL |
| CNC(=O)C[C@@H]1NC(=O)c2csc(n2)-c2ccc(-c3nc(NC(=O)NCCCC(=O)O)cs3)nc2-c2csc(n2)-c2csc(n2)[C@H]([C@@H](O)c2ccccc2)NC(=O)CNC(=O)c2nc(sc2COC)[C@H](C(C)C)NC(=O)c2nc1sc2C | 16 µg/mL (≈ 13.1 µM) | Active | inactive | 4 µg/mL (≈ 3.26 µM) | 1 µg/mL (≈ 0.816 µM) | 1 µg/mL (≈ 0.816 µM) |  |
| CNC(=O)C[C@@H]1NC(=O)c2csc(n2)-c2ccc(-c3nc(NC(=O)CC[C@@H](C)C(=O)O)cs3)nc2-c2csc(n2)-c2csc(n2)[C@H]([C@@H](O)c2ccccc2)NC(=O)CNC(=O)c2nc(sc2COC)[C@H](C(C)C)NC(=O)c2nc1sc2C | 4 µg/mL (≈ 3.27 µM) | Active | inactive | 0.25 µg/mL (≈ 0.204 µM) | 0.25 µg/mL (≈ 0.204 µM) | 0.125 µg/mL (≈ 0.102 µM) |  |
| CNC(=O)C[C@@H]1NC(=O)c2csc(n2)-c2ccc(-c3nc(NC(=O)COCC(=O)O)cs3)nc2-c2csc(n2)-c2csc(n2)[C@H]([C@@H](O)c2ccccc2)NC(=O)CNC(=O)c2nc(sc2COC)[C@H](C(C)C)NC(=O)c2nc1sc2C | 4 µg/mL (≈ 3.3 µM) | Active | inactive | 2 µg/mL (≈ 1.65 µM) | 0.5 µg/mL (≈ 0.412 µM) | 0.5 µg/mL (≈ 0.412 µM) |  |
| CNC(=O)C[C@@H]1NC(=O)c2csc(n2)-c2ccc(-c3nc(NC(=O)CCCC(=O)O)cs3)nc2-c2csc(n2)-c2csc(n2)[C@H]([C@@H](O)c2ccccc2)NC(=O)CNC(=O)c2nc(sc2COC)[C@H](C(C)C)NC(=O)c2nc1sc2C | 8 µg/mL (≈ 6.61 µM) | Active | inactive | 0.5 µg/mL (≈ 0.413 µM) | 0.25 µg/mL (≈ 0.207 µM) | 0.25 µg/mL (≈ 0.207 µM) |  |
| CNC(=O)C[C@@H]1NC(=O)c2csc(n2)-c2ccc(-c3nc(NS(N)(=O)=O)cs3)nc2-c2csc(n2)-c2csc(n2)[C@H]([C@@H](O)c2ccccc2)NC(=O)CNC(=O)c2nc(sc2COC)[C@H](C(C)C)NC(=O)c2nc1sc2C | > 32 µg/mL | Active |  | 4 µg/mL (≈ 3.4 µM) | 4 µg/mL (≈ 3.4 µM) | 2 µg/mL (≈ 1.7 µM) | > 32 µg/mL |
| CNC(=O)C[C@@H]1NC(=O)c2csc(n2)-c2ccc(-c3nc(-n4cnc(C(=O)O)c4)cs3)nc2-c2csc(n2)-c2csc(n2)[C@H]([C@@H](O)c2ccccc2)NC(=O)CNC(=O)c2nc(sc2COC)[C@H](C(C)C)NC(=O)c2nc1sc2C | > 32 µg/mL | Active |  | > 32 µg/mL | 4 µg/mL (≈ 3.36 µM) | 4 µg/mL (≈ 3.36 µM) | > 32 µg/mL |
| CNC(=O)C[C@@H]1NC(=O)c2csc(n2)-c2ccc(-c3nc(NC(=O)NCCC(=O)O)cs3)nc2-c2csc(n2)-c2csc(n2)[C@H]([C@@H](O)c2ccccc2)NC(=O)CNC(=O)c2nc(sc2COC)[C@H](C(C)C)NC(=O)c2nc1sc2C | 8 µg/mL (≈ 6.6 µM) | Active |  | 2 µg/mL (≈ 1.65 µM) | 1 µg/mL (≈ 0.825 µM) | 1 µg/mL (≈ 0.825 µM) | > 32 µg/mL |
| CNC(=O)C[C@@H]1NC(=O)c2csc(n2)-c2ccc(-c3nc(NC(=O)OCCN4CCOCC4)cs3)nc2-c2csc(n2)-c2csc(n2)[C@H]([C@@H](O)c2ccccc2)NC(=O)CNC(=O)c2nc(sc2COC)[C@H](C(C)C)NC(=O)c2nc1sc2C | > 32 µg/mL | Active | inactive | 0.5 µg/mL (≈ 0.399 µM) | 1 µg/mL (≈ 0.798 µM) | 0.5 µg/mL (≈ 0.399 µM) |  |
| CNC(=O)C[C@@H]1NC(=O)c2csc(n2)-c2ccc(-c3nc(NS(C)(=O)=O)cs3)nc2-c2csc(n2)-c2csc(n2)[C@H]([C@@H](O)c2ccccc2)NC(=O)CNC(=O)c2nc(sc2COC)[C@H](C(C)C)NC(=O)c2nc1sc2C | > 32 µg/mL | Active |  | 4 µg/mL (≈ 3.41 µM) | 2 µg/mL (≈ 1.7 µM) | 2 µg/mL (≈ 1.7 µM) | > 32 µg/mL |
